Data as given in PubChem BioAssay AID504538 (Southern Research Specialized Biocontainment Screening …, 2011).
Active and inactive are the calls of the source. No rule for the calls is given here.

tested on: not listed separately; experiment: T7 lysis protection in EV36 bacteria – E. coli EV36, T7 phage, set 2, counter-screen for bacterial capsule biogenesis inhibitors, dose response (AID 504538); details: E. coli EV36 T7 phage lysis, OD600 3 h; at 100 µM (top of the series)
In short: (§1)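 Assay system: Escherichia coli EV36, K1 and K-12 hybrid strain; Buffer or medium: LB medium, culture diluted 1:100; Reagent: T7 bacteriophage infection after compound pre-exposure; Times: 1.5 h at 37 °C, then 3 h phage; Detection: optical density at 600 nm, 3 h after phage infection; Read-out: phage lysis inhibition from OD600; Replicates: quadruplicate.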

SMILES | phage lysis inhibition
COc1ccc(-c2cc(C(=O)O)c3ccccc3n2)cc1 | 102% (inactive)
O=C1c2c(O)ccc(O)c2C(=O)c2c(NCCNCCO)ccc(NCCNCCO)c21 | 140% (inactive)
O=C(Nc1cccc(C2=NCCN2)c1)Nc1cccc(C2=NCCN2)c1 | 88.6% (inactive)
Cc1cccc(-c2cc(C(=O)O)c3ccccc3n2)c1 | 102% (inactive)
N=C(N)SCCc1cccc(CCSC(=N)N)c1 | 99.9% (inactive)
CCN(CC)c1ccc2c(-c3ccc(S(=O)(=O)O)cc3S(=O)(=O)O)c3ccc(=[N+](CC)CC)cc-3oc2c1 | 110% (inactive)

tested on: E. coli EV36 T7 phage lysis, OD600 3 h; experiment: as above; details: not given
In short: as §1

SMILES | IC50
COc1cc(/C=N/N=C(N)N)ccc1OCc1ccccc1Cl | 44 µM (inactive)
NC(N)=N/N=C/c1ccc(OCc2ccccc2)cc1 | 45 µM (inactive)
